Experimental data taken from ChEMBL document CHEMBL1799920, “Total synthesis and pharmacological characterization of solomonsterol A, a potent marine pregnane-X-receptor agonist endowed with anti-inflammatory activity” (J Med Chem, 2011).
The source made the active and inactive calls. The calls are words filed in the database; no cut-off is given here.

Assays:
Mus musculus [1] = assay: Antiinflammatory activity against trinitrobenzenesulfonic acid-induced colitis in human PXR expressing transgenic C57/BL6 mouse assessed as decrease in INF-gamma protein level in colon at 10 mg/kg, po qd after 5 days; assay type: functional, organism-based; set-up: dose 10 mg/kg; conditions: C57Bl/6
Mus musculus [2] = assay: Antiinflammatory activity against trinitrobenzenesulfonic acid-induced colitis in human PXR expressing transgenic C57/BL6 mouse assessed as increase in IL-10 protein level in colon at 10 mg/kg, po qd after 5 days by ELISA; assay type: functional, organism-based; set-up: dose 10 mg/kg; conditions: C57Bl/6
Outline: (§1)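 TNFα and IL-10 were measured by ELISA in colon homogenates (T-PER lysis, 10,000g for 15 min at 4 °C) from TNBS-colitic hPXR mice. Mice were dosed orally at 10 mg/kg once daily in DMSO/1% methylcellulose, starting 3 days before intrarectal TNBS (0.5 mg/mouse). Values were normalized to protein; mean ± SE, 6–7 mice/group.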

Mus musculus [3] = assay: Antiinflammatory activity against trinitrobenzenesulfonic acid-induced colitis in human PXR expressing transgenic C57/BL6 mouse assessed as decrease in weight loss at 10 mg/kg, po qd administered 3 days before TNBS challenge measured after 7 days; assay type: functional, organism-based; set-up: dose 10 mg/kg; conditions: C57Bl/6
Outline: (§2)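 Clinical read-outs in hPXR mice with TNBS colitis (0.5 mg/mouse intrarectally in 50% ethanol after a 16 h fast). Oral dosing at 10 mg/kg once daily (DMSO diluted in 1% methylcellulose) started 3 days before TNBS. Diarrhea was scored and body weight recorded, weight expressed as delta percentage versus the day before TNBS; sacrifice was 4 days after TNBS. n = 6–7.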

Mus musculus [4] = assay: Antiinflammatory activity against trinitrobenzenesulfonic acid-induced colitis in human PXR expressing transgenic C57/BL6 mouse assessed as increase in TGF-beta1 protein level in colon at 10 mg/kg, po qd after 5 days; conditions: C57Bl/6
Mus musculus [5] = assay: Antiinflammatory activity against trinitrobenzenesulfonic acid-induced colitis in human PXR expressing transgenic C57/BL6 mouse assessed as decrease in occurrence of diarrhea at 10 mg/kg, po qd administered 3 days before TNBS challenge measured after 7 days; assay type: functional, organism-based; set-up: dose 10 mg/kg; conditions: C57Bl/6; outline: as §2
THP-1 = assay: Inhibition of NF-kappaB p65 DNA binding activity in LPS-stimulated human THP1 cells at 10 uM after 3 hrs by electrophoretic mobility shift assay; assay type: cell-based
Outline: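 THP-1 cells were pretreated with compound (10 μM) or vehicle for 3 h, then LPS 1 μg/mL was added for 20 h. Nuclear extracts were incubated with biotinylated NF-κB probe for 20 min at room temperature, run on a 6% native gel and detected by chemiluminescence. Specificity was checked by cold-probe competition and p65 antibody supershift. Three independent experiments.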

Mus musculus [6] = assay: (§3) Antiinflammatory activity against trinitrobenzenesulfonic acid-induced colitis in human PXR expressing transgenic C57/BL6 mouse assessed as decrease in appearance of submucosal edema in colon at 10 mg/kg, po qd administered 3 days before TNBS challenge measured after 7 days by haematoxylin/eosin staining; assay type: functional, organism-based; set-up: dose 10 mg/kg; conditions: C57Bl/6
Outline: (§4)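 TNBS colitis in male hPXR mice (human PXR on mouse PXR-null background). After a 16 h fast and light ketamine/xylazine i.p. anesthesia, mice received TNBS 0.5 mg/mouse in 50% ethanol intrarectally by catheter. Dosing was 10 mg/kg orally once daily, dissolved in DMSO and diluted in 1% methylcellulose, starting 3 days before TNBS. Colons were taken 4 days after TNBS and stained with H&E. n = 6–7.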

[7] = target: T1, Nuclear receptor subfamily 1 group I member 2 (Homo sapiens, UniProt O75469); assay: Transactivation of human PXR expressed in HepG2 cells after 18 hrs by luciferase reporter gene assay; assay type: cell-based
T1 sequence (O75469 whole entry): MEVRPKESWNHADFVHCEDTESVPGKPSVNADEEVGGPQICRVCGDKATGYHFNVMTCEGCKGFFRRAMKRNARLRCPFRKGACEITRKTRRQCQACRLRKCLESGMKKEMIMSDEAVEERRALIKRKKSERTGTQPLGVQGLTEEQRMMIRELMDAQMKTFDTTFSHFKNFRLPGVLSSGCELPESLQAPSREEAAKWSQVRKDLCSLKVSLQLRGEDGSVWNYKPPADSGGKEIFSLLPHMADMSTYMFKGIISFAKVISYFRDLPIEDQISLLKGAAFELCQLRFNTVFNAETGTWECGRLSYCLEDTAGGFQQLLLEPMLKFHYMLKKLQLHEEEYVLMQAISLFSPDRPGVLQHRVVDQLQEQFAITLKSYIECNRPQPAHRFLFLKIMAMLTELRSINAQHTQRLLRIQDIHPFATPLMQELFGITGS
Outline: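 HepG2 cells were transiently transfected with pSG5-PXR, pSG5-RXR, pCMV-βgal and a CYP3A4-promoter luciferase reporter. 48 h after transfection, cells were stimulated for 18 h at 0.1, 1 and 10 μM. Luciferase was normalised to β-galactosidase; n = 4. Relative EC50 from n = 3.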

Mus musculus [8] = assay: as §3, with “epithelial erosions” for “submucosal edema”; assay type: functional, organism-based; set-up: dose 10 mg/kg; conditions: C57Bl/6; outline: as §4
Mus musculus [9] = assay: Antiinflammatory activity against trinitrobenzenesulfonic acid-induced colitis in human PXR expressing transgenic C57/BL6 mouse assessed as decrease in IL-12p70 protein level in colon at 10 mg/kg, po qd after 5 days; assay type: functional, organism-based; set-up: dose 10 mg/kg; conditions: C57Bl/6
Mus musculus [10] = assay: Antiinflammatory activity against trinitrobenzenesulfonic acid-induced colitis in human PXR expressing transgenic C57/BL6 mouse assessed as decrease in thickness of colon at 10 mg/kg, po qd administered 3 days before TNBS challenge measured after 7 days; assay type: functional, organism-based; set-up: dose 10 mg/kg; conditions: C57Bl/6
Outline: (§5)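 hPXR male mice were fasted 16 h and given TNBS intrarectally (0.5 mg/mouse in 50% ethanol). Oral 10 mg/kg once daily (DMSO stock diluted in 1% methylcellulose) began 3 days before TNBS; vehicle controls received 1% methylcellulose. Four days after TNBS, colon macroscopic appearance was graded blind for induration, edema, thickness and mucosal hemorrhage. n = 6–7.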

Mus musculus [11] = assay: Antiinflammatory activity against trinitrobenzenesulfonic acid-induced colitis in human PXR expressing transgenic C57/BL6 mouse assessed as decrease in presence of indurations in colon at 10 mg/kg, po qd administered 3 days before TNBS challenge measured after 7 days; assay type: functional, organism-based; set-up: dose 10 mg/kg; conditions: C57Bl/6; outline: as §5
Mus musculus [12] = assay: Antiinflammatory activity against trinitrobenzenesulfonic acid-induced colitis in human PXR expressing transgenic C57/BL6 mouse assessed as decrease in TNF-alpha protein level in colon at 10 mg/kg, po qd after 5 days by ELISA; assay type: functional, organism-based; set-up: dose 10 mg/kg; conditions: C57Bl/6; outline: as §1
Mus musculus [13] = assay: Antiinflammatory activity against trinitrobenzenesulfonic acid-induced colitis in human PXR expressing transgenic C57/BL6 mouse assessed as decrease in colonic myeloperoxidase activity at 10 mg/kg, po qd after 5 days using trimethylbenzidine as substrate by spectrophotometry; assay type: functional, organism-based; set-up: dose 10 mg/kg; conditions: C57Bl/6
Outline: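 Colon myeloperoxidase from TNBS-colitic hPXR mice given oral 10 mg/kg daily. Colon was lysed in T-PER and minced, then centrifuged at 10,000g for 15 min at 4 °C. After two freeze/thaw cycles, MPO in the homogenate was measured spectrophotometrically with TMB substrate and normalized to protein. Mean ± SE, 6–7 mice/group.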

Mus musculus [14] = assay: Antiinflammatory activity against trinitrobenzenesulfonic acid-induced colitis in human PXR expressing transgenic C57/BL6 mouse assessed as induction of CYP3A11 mRNA expression in colon at 10 mg/kg, po qd after 5 days by quantitative RT-PCR; assay type: functional, organism-based; set-up: dose 10 mg/kg; conditions: C57Bl/6
Outline: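 Cyp3A11 mRNA in colon of TNBS-colitic hPXR mice was measured by SYBR Green qPCR (50 ng template, 0.2 μM primers). Cycling was 95 °C for 2 min, then 40 cycles of 95/55/72 °C, with each reaction run in triplicate. Expression was calculated by ΔΔCT against GAPDH relative to untreated control. Mean ± SE, 5 mice/group.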

Mus musculus [15] = assay: Antiinflammatory activity against trinitrobenzenesulfonic acid-induced colitis in human PXR expressing transgenic C57/BL6 mouse assessed as decrease in evidence of mucosal hemorrhage damage at 10 mg/kg, po qd administered 3 days before TNBS challenge measured after 7 days; assay type: functional, organism-based; set-up: dose 10 mg/kg; conditions: C57Bl/6; outline: as §5
Mus musculus [16] = assay: Antiinflammatory activity against trinitrobenzenesulfonic acid-induced colitis in human PXR expressing transgenic C57/BL6 mouse assessed as decrease in MIP-1alpha protein level in colon at 10 mg/kg, po qd after 5 days; assay type: functional, organism-based; set-up: dose 10 mg/kg; conditions: C57Bl/6
Mus musculus [17] = assay: Antiinflammatory activity against trinitrobenzenesulfonic acid-induced colitis in human PXR expressing transgenic C57/BL6 mouse assessed as decrease in cellular infiltrate in colon at 10 mg/kg, po qd administered 3 days before TNBS challenge measured after 7 days; assay type: functional, organism-based; set-up: dose 10 mg/kg; conditions: C57Bl/6; outline: as §4
Mus musculus [18] = assay: Antiinflammatory activity against trinitrobenzenesulfonic acid-induced colitis in human PXR expressing transgenic C57/BL6 mouse assessed as decrease in microscopic colon damage at 10 mg/kg, po qd administered 3 days before TNBS challenge measured after 7 days; assay type: functional, organism-based; set-up: dose 10 mg/kg; conditions: C57Bl/6
Outline: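 Microscopic colon damage in the prophylactic TNBS model in hPXR mice: oral 10 mg/kg daily, in DMSO/1% methylcellulose, from 3 days before intrarectal TNBS (0.5 mg/mouse in 50% ethanol). Colons were collected at day 4 post-TNBS, formalin-fixed, paraffin-embedded and H&E-stained, then graded blind on a 0–4 scale (leukocyte infiltration, vascular density, wall thickening, goblet cell loss). n = 6–7.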

Mus musculus [19] = assay: Antiinflammatory activity against trinitrobenzenesulfonic acid-induced colitis in human PXR expressing transgenic C57/BL6 mouse assessed as decrease in edema of colon at 10 mg/kg, po qd administered 3 days before TNBS challenge measured after 7 days; assay type: functional, organism-based; set-up: dose 10 mg/kg; conditions: C57Bl/6; outline: as §5

**Q.** For `CO[C@H]1/C=C/O[C@@]2(C)Oc3c(C)c(O)c4c(O)c(c5c(nc6cc(C)ccn65)c4c3C2=O)NC(=O)/C(C)=C\C=C\[C@H](C)[C@H](O)[C@@H](C)[C@@H](O)[C@@H](C)[C@H](OC(C)=O)[C@@H]1C` [RIFAXIMIN], which Activity (Mus musculus [1]) is on record?
**A.** Active

**Q.** What about the Activity (Mus musculus [2]) of the same compound?
**A.** Active

**Q.** And the Activity (Mus musculus [3])?
**A.** Active

**Q.** And the Activity (Mus musculus [4])?
**A.** Active

**Q.** And the Activity (Mus musculus [5])?
**A.** Active

**Q.** What about the Activity (THP-1) of the same compound?
**A.** Active

**Q.** What about the Activity (Mus musculus [6]) of the same compound?
**A.** Active

**Q.** And the EC50 [7]?
**A.** 2.2 µM

**Q.** And the Activity (Mus musculus [8])?
**A.** Active

**Q.** And the Activity (Mus musculus [9])?
**A.** Active

**Q.** What about the Activity (Mus musculus [10]) of the same compound?
**A.** Active

**Q.** And the Activity (Mus musculus [11])?
**A.** Active

**Q.** What about the Activity (Mus musculus [12]) of the same compound?
**A.** Active

**Q.** And the Activity (Mus musculus [13])?
**A.** Active

**Q.** And the Activity (Mus musculus [14])?
**A.** Active

**Q.** What about the Activity (Mus musculus [15]) of the same compound?
**A.** Active

**Q.** And the Activity (Mus musculus [16])?
**A.** Active

**Q.** What about the Activity (Mus musculus [17]) of the same compound?
**A.** Active

**Q.** And the Activity (Mus musculus [18])?
**A.** Active

**Q.** And the Activity (Mus musculus [19])?
**A.** Active
